Assay results pooled from the literature.
Protocols differ between the studies behind these lines.
Target: Serine/threonine-protein kinase SIK2 (SIK2, Homo sapiens, UniProt Q9H0K1)

| Compound | test | setting | remaining binding |
| --- | --- | --- | --- |
| c1cncc(-c2cccc(Nc3nccc(NC4CCCCC4)n3)c2)c1 | binding, competition with immobilised ligand | 10 µM | 73% |
| C[C@@H](c1cccc(C#N)c1)n1cc(Cl)cc(C(N)=O)c1=N | cell-free assay, competition with immobilised ligand | 1 µM | 100% |
| C=CC(=O)N1CCC(C(=O)NCC(=O)N2CCN(c3nc(-c4cnc(N)nc4C(F)F)nc(N4CCOCC4)n3)CC2)CC1 | binding, competition with immobilised ligand | 1 µM | 96% |
| N[C@H]1CCN(c2nccc(-c3cnn4ncccc34)n2)C1 | binding | 1 µM | 87% |
| COc1ncc2cc3ccccc3nc2c1C#N | cell-free assay, competition with immobilised ligand | 5 µM | 94% |
| CNC(=O)[C@@H]1CC[C@@H](n2c(-c3ccc4cnccc4c3)nc3ccc(C(=O)NCc4cccc(C(N)=O)c4)cc32)C1 | binding, competition with immobilised ligand | 1 µM | 97% |
| O=C(NCCCN1CCOCC1)c1ccc(Nc2ncc(Cl)c(-c3ccc(Cl)s3)n2)cc1 | binding, competition with immobilised ligand | 1 µM | 37% |
| O=S(=O)(NC1CCC(c2cc(F)ccc2F)(S(=O)(=O)c2ccc(Cl)cc2)CC1)C(F)(F)F (stereo not shown) | cell-free assay, competition with immobilised ligand | 1 µM | 100% |
| CN(C)c1nccc(-c2cnc3ncccn23)n1 | binding | 1 µM | 100% |
| COc1cc(-c2cn(C3CCc4c(F)cccc4N(CC(F)(F)F)C3=O)nn2)ccc1-n1cnc(C)c1 (stereo not shown) | cell-free assay, competition with immobilised ligand | 1 µM | 100% |
| Cc1cnc(Nc2ccc(C(=O)N3CCC(N4CCCC4)CC3)cc2)nc1-c1cc2ccccc2s1 | binding, competition with immobilised ligand | 1 µM | 16% |
| Nc1ncc2c(n1)-c1c([nH]c3ccc(C#CC4CC4)cc13)CCCC2 | binding, competition with immobilised ligand | 1 µM | 81% |
| CN(C)c1nccc(-c2cnn3ncccc23)n1 | binding | 1 µM | 100% |
| CCC(=N\O)/C(C)=C/c1ccc(F)cc1 | cell-free assay, competition with immobilised ligand | 1 µM | 100% |
| F[C@@H]1CCN(c2nccc(-c3cnn4ncccc34)n2)C1 | binding | 1 µM | 100% |
| CNCc1ccccc1-c1csc([C@H](C)Nc2nc(C)nc3cc(OC)c(OC)cc23)c1 | cell-free assay, competition with immobilised ligand | 1 µM | 100% |
| Cc1cnn2ncc(-c3ccnc(N(C)C)n3)c2c1 | binding | 1 µM | 100% |
| O=C(NCC1CCOCC1)c1n[nH]cc1NC(=O)c1c(F)cccc1F | binding, competition with immobilised ligand | 1 µM | 83% |
| CNC(=O)c1ccc(Nc2ncc(C(F)(F)F)c(NCc3nccnc3N(C)S(C)(=O)=O)n2)cc1 | cell-free assay, competition with immobilised ligand | 0.1 µM | 100% |
| CN(c1nccc(-c2cnn3ncccc23)n1)C1CC1 | binding | 1 µM | 100% |
| CN1CCN(c2cnc3c(C4CCN(C(=O)c5ccc(OC(F)(F)F)cc5N)CC4)ncnc3c2)CC1 | cell-free assay, competition with immobilised ligand | 1 µM | 100% |
| O=C(c1ccc(Nc2ncc(Cl)c(-c3ccc(Cl)s3)n2)cc1)N1CCC(N2CCCC2)CC1 | binding, competition with immobilised ligand | 1 µM | 21% |
